Results from ChEMBL document CHEMBL3217692, “Synthesis and cytotoxicity evaluation of novel pyrido[3,4-d]pyrimidine derivatives as potential anticancer agents” (2012).

Columns and labels:
Format in all cases: functional
[1] = tested on: KM12; assay: Cytotoxicity against human KM12 cells assessed as cell growth at 10 uM after 48 hrs by sulforhodamine B assay relative to control; conditions: KM12, 48 h, read-out: Activity
In short: (§1)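 Adherent cells were grown in RPMI 1640 with 5% FBS and 2 mM L-glutamine, seeded at 5000–40 000 cells/well by doubling time, and held 24 h at 37 °C, 5% CO2 before drug. Time-zero plates were TCA-fixed. Compound in DMSO, single dose 10 μM, 48 h. Cells were fixed with cold TCA (final 10%, 60 min, 4 °C) and stained with 0.4% SRB. Bound dye was dissolved in 10 mM Tris base and read at 515 nm. Percent growth was derived from time-zero, control and treated absorbances.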

[2] = tested on: NCI-H460; assay: Cytotoxicity against human NCI-H460 cells assessed as cell growth at 10 uM after 48 hrs by sulforhodamine B assay relative to control; conditions: NCI-H460, 48 h, read-out: Activity; in short: as §1
[3] = tested on: T47D; assay: Cytotoxicity against human T47D cells assessed as cell growth at 10 uM after 48 hrs by sulforhodamine B assay relative to control; conditions: read-out: Activity; in short: as §1
[4] = tested on: HL-60(TB); assay: Cytotoxicity against human HL-60(TB) cells assessed as cell growth at 10 uM after 48 hrs by sulforhodamine B assay relative to control; conditions: HL-60, 48 h, read-out: Activity
In short: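 Suspension line grown in RPMI 1640 with 5% FBS and 2 mM L-glutamine, plated at 5000–40 000 cells/well and preincubated 24 h at 37 °C, 5% CO2. Time-zero plates fixed at dosing. Single 10 μM dose in DMSO for 48 h. Settled cells fixed with TCA (final 16%), then stained with 0.4% SRB, solubilised in 10 mM Tris and read at 515 nm. Growth percentage calculated against time-zero and untreated control.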

[5] = tested on: SK-MEL-5; assay: Cytotoxicity against human SK-MEL-5 cells assessed as cell growth at 10 uM after 48 hrs by sulforhodamine B assay relative to control; conditions: SK-MEL-5, 48 h, read-out: Activity; in short: as §1
[6] = tested on: SR; assay: Cytotoxicity against human SR cells assessed as cell growth at 10 uM after 48 hrs by sulforhodamine B assay relative to control; conditions: read-out: Activity
In short: (§2)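 Suspension lines were cultured in RPMI 1640 with 5% FBS and 2 mM L-glutamine, plated at 5000–40 000 cells/well and preincubated 24 h (37 °C, 5% CO2). Compound in DMSO was given at a single 10 μM dose for 48 h. Settled cells were fixed with 80% TCA (final 16%), then stained with SRB and read at 515 nm. Growth percentage was taken relative to time-zero and untreated control absorbances.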

[7] = tested on: MDA-MB-468; assay: Cytotoxicity against human MDA-MB-468 cells assessed as cell growth at 10 uM after 48 hrs by sulforhodamine B assay relative to control; conditions: MDA-MB-468, 48 h, read-out: Activity; in short: as §1
[8] = tested on: SW-620; assay: Cytotoxicity against human SW620 cells assessed as cell growth at 10 uM after 48 hrs by sulforhodamine B assay relative to control; conditions: SW-620, 48 h, read-out: Activity; in short: as §1
[9] = Cytotoxicity against human UACC62 cells assessed as cell growth at 10 uM after 48 hrs by sulforhodamine B assay relative to control; conditions: UACC-62, 48 h, read-out: Activity
In short: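 NCI-60 single-dose screen. Cells were grown in RPMI 1640 with 5% FBS and 2 mM L-glutamine, seeded at 5000–40 000 cells/well according to doubling time, and pre-incubated 24 h at 37 °C, 5% CO2. Time-zero plates were TCA-fixed at dosing. Compound in DMSO was given at 10 μM for 48 h. Cells were then fixed in cold TCA, stained with 0.4% SRB, solubilised in 10 mM Tris base and read at 515 nm. Growth % was calculated from time-zero, control and treated absorbances.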

[10] = tested on: LOX IMVI; assay: Cytotoxicity against human LOXIMVI cells assessed as cell growth at 10 uM after 48 hrs by sulforhodamine B assay relative to control; conditions: read-out: Activity; in short: as §1
[11] = tested on: SF-295; assay: Cytotoxicity against human SF295 cells assessed as cell growth at 10 uM after 48 hrs by sulforhodamine B assay relative to control; conditions: SF-295, 48 h, read-out: Activity; in short: as §1
[12] = tested on: NCI-H322M; assay: Cytotoxicity against human NCI-H322M cells assessed as cell growth at 10 uM after 48 hrs by sulforhodamine B assay relative to control; conditions: read-out: Activity; in short: as §1
[13] = Cytotoxicity against human OVCAR4 cells assessed as cell growth at 10 uM after 48 hrs by sulforhodamine B assay relative to control; conditions: OVCAR-4, 48 h, read-out: Activity; in short: as §1
[14] = tested on: CAKI-1; assay: Cytotoxicity against human CAKI-1 cells assessed as cell growth at 10 uM after 48 hrs by sulforhodamine B assay relative to control; conditions: CAKI-1, 48 h, read-out: Activity; in short: as §1
[15] = tested on: Malme-3M; assay: Cytotoxicity against human MALME-3M cells assessed as cell growth at 10 uM after 48 hrs by sulforhodamine B assay relative to control; conditions: read-out: Activity; in short: as §1
[16] = tested on: NCI-H226; assay: Cytotoxicity against human NCI-H226 cells assessed as cell growth at 10 uM after 48 hrs by sulforhodamine B assay relative to control; conditions: NCI-H226, 48 h, read-out: Activity; in short: as §1
[17] = tested on: SK-OV-3; assay: Cytotoxicity against human SKOV3 cells assessed as cell growth at 10 uM after 48 hrs by sulforhodamine B assay relative to control; conditions: SK-OV-3, 48 h, read-out: Activity; in short: as §1
[18] = tested on: SK-MEL-2; assay: Cytotoxicity against human SK-MEL-2 cells assessed as cell growth at 10 uM after 48 hrs by sulforhodamine B assay relative to control; conditions: SK-MEL-2, 48 h, read-out: Activity; in short: as §1
[19] = tested on: SF-268; assay: Cytotoxicity against human SF268 cells assessed as cell growth at 10 uM after 48 hrs by sulforhodamine B assay relative to control; conditions: SF-268, 48 h, read-out: Activity; in short: as §1
[20] = tested on: HT-29; assay: Cytotoxicity against human HT-29 cells assessed as cell growth at 10 uM after 48 hrs by sulforhodamine B assay relative to control; conditions: HT-29, 48 h, read-out: Activity; in short: as §1
[21] = tested on: RXF 393; assay: Cytotoxicity against human RXF393 cells assessed as cell growth at 10 uM after 48 hrs by sulforhodamine B assay relative to control; conditions: RXF 393, 48 h, read-out: Activity; in short: as §1
[22] = tested on: MOLT-4; assay: Cytotoxicity against human MOLT4 cells assessed as cell growth at 10 uM after 48 hrs by sulforhodamine B assay relative to control; conditions: MOLT-4, 48 h, read-out: Activity; in short: as §2
[23] = tested on: HOP-62; assay: Cytotoxicity against human HOP62 cells assessed as cell growth at 10 uM after 48 hrs by sulforhodamine B assay relative to control; conditions: HOP-62, 48 h, read-out: Activity; in short: as §1
[24] = tested on: MDA-MB-231; assay: Cytotoxicity against human MDA-MB-231 cells assessed as cell growth at 10 uM after 48 hrs by sulforhodamine B assay relative to control; conditions: MDA-MB-231, 48 h, read-out: Activity; in short: as §1
[25] = tested on: SN12C; assay: Cytotoxicity against human SN12C cells assessed as cell growth at 10 uM after 48 hrs by sulforhodamine B assay relative to control; conditions: read-out: Activity; in short: as §1
[26] = Cytotoxicity against human HCT15 cells assessed as cell growth at 10 uM after 48 hrs by sulforhodamine B assay relative to control; conditions: HCT-15, 48 h, read-out: Activity; in short: as §1

Structure (SMILES): COc1nccc2c(-c3cccc(F)c3)nc(N)nc12
- growth at 10 µM [1]: 104%
- growth at 10 µM [2]: 112%
- growth at 10 µM [3]: 93.5%
- growth at 10 µM [4]: 92.5%
- growth at 10 µM [5]: 108%
- growth at 10 µM [6]: 111%
- growth at 10 µM [7]: 28.6%
- growth at 10 µM [8]: 112%
- growth at 10 µM [9]: 101%
- growth at 10 µM [10]: 101%
- growth at 10 µM [11]: 97.5%
- growth at 10 µM [12]: 112%
- growth at 10 µM [13]: 97.6%
- growth at 10 µM [14]: 104%
- growth at 10 µM [15]: 115%
- growth at 10 µM [16]: 98.2%
- growth at 10 µM [17]: 105%
- growth at 10 µM [18]: 89.5%
- growth at 10 µM [19]: 108%
- growth at 10 µM [20]: 96.4%
- growth at 10 µM [21]: 101%
- growth at 10 µM [22]: 77.8%
- growth at 10 µM [23]: 104%
- growth at 10 µM [24]: 107%
- growth at 10 µM [25]: 115%
- growth at 10 µM [26]: 95%
